Sampled rows, rich in hits. Any-hit rate of the full collection: about 1.8%.
CHRM5 antagonist = antagonists of human muscarinic M5 receptor (CHRM5) | 0.59% of 360,000 active | P08912 | AID 624040 | inhibition, % at 3 µM | CHO-hM5 cells, Fluo-8 calcium fluorescence, ACh EC80;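 active means inhibition above a per-plate cutoff, the mean of that plate's test compounds plus 3 SD, cut at about 27% in these data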;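 further: 0% = acetylcholine EC80 with DMSO and 100% = DMSO without agonist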
Target sequence (P08912 whole entry, looked up): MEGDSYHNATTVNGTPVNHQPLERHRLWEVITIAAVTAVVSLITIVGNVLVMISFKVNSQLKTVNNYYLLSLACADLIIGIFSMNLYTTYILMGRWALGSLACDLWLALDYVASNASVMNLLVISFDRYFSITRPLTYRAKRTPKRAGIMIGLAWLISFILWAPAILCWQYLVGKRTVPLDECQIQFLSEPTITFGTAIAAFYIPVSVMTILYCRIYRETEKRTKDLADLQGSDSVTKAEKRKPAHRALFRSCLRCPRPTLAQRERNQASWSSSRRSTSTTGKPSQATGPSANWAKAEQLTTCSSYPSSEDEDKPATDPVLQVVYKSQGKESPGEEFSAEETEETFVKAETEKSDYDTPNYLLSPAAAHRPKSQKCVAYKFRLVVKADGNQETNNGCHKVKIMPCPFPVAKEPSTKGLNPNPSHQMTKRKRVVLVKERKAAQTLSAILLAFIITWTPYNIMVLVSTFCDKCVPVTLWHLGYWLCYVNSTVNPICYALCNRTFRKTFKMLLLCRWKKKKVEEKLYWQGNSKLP
CHRM4 agonist = agonists of human muscarinic M4 receptor (CHRM4); activation, % at 3 µM; 0.14% of 360,000 active; CHO-K1 hM4/Gqi5, Fluo-8 calcium fluorescence; vehicle 0%, full acetylcholine response 100%;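 active means activation above the run mean over all test wells plus 3 SD, cut at about 32% in these data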;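 further: peak over basal fluorescence ratio per well then scaled between controls; 0% = DMSO wells and 100% = acetylcholine at EC100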
M5 PAM = positive allosteric modulators of human muscarinic M5 receptor. CHO-K1 hM5, Fluo-8 calcium, ACh EC20 PAM; 0% = ACh EC20, 100% = ACh EC100. activation, % at 3 µM. 0.3% of 360,000 active. AID 624038;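 active means activation above the run cutoff, the mean activation of all test compounds plus 3 SD, cut at about 18% in these data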
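system = human M5 receptor in CHO-K1 cells | reagent = EC20 acetylcholine as agonist stimulus | compound dosing = single-point, 3 µM nominal | incubation = Fluo-8 loading 80 min at 37 °C plus 30 min room temperature | detection = Fluo-8 calcium dye fluorescence, kinetic read | benchmarks = low control EC20 acetylcholine (0%), high control EC100 acetylcholine (100%)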
CHRM4 PAM = positive allosteric modulators of human muscarinic M4 receptor. CHO-K1 hM4/Gqi5, Fluo-8 calcium fluorescence, ACh EC20; 0% = ACh EC20, 100% = maximal ACh. activation, % at 3 µM. 0.4% of 360,000 active. AID 624126;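 active means activation above its plate's cutoff, the mean activation of sample wells plus 3 SD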
CHRM4 antagonist = antagonists of human muscarinic M4 receptor (CHRM4); inhibition, % at 3 µM; 0.73% of 360,000 active; AID 624125; P08173; CHO-hM4 cells, ACh EC80, Fluo-8 calcium fluorescence;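 active means inhibition above its plate's cutoff, the mean inhibition of sample wells plus 3 SD, cut at about 27% in these data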;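 further: 0% = acetylcholine EC80 with DMSO and 100% = DMSO without agonist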
CHRM5 agonist = CHRM5 agonism in calcium assay | P08912 | CHO-K1 hM5 cells, Fluo-8 calcium fluorescence; 0% DMSO wells, 100% maximal acetylcholine response | activation, % at 3 µM | 0.19% of 360,000 active;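 active means activation above the run's mean over test compounds plus 3 SD, cut at about 23% in these data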;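 further: signal is peak over basal fluorescence ratio across the kinetic read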
* marks the source's active call; other numbers are inactive results.

SMILES	CHRM5 antagonist	CHRM4 agonist	M5 PAM	CHRM4 PAM	CHRM4 antagonist	CHRM5 agonist
COC(=O)c1ccc2nc(-c3ccc(C#N)cc3)c(Cc3cccc(F)c3)n2c1	-6.7	2.6	-5.4	-8.5	6.4	-1.0
COc1cc2c(cc1OC)/C(=C/C(=O)OCc1ccccc1)OC2	-4.4	14.1	-2.5	-1.0	-19.7	6.3
CCN1CCC(O)(/C=C/c2ccc(C(C)C)cc2)C(C(=O)/C=C/c2ccc(C(C)C)cc2)C1 (configuration not stated)	8.4	5.5	13.3	-5.9	11.4	-1.1
N#Cc1c(C(F)(F)F)cc(-c2ccco2)nc1SCc1ccccn1	26.8	55.7*	-10.6	-8.3	21.4	12.2
O=C(Nc1ccc([N+](=O)[O-])cc1)Nc1nc(-c2ccc(Cl)s2)cs1	31.0*	12.4	-15.4	-9.9	26.1	6.5
CCN(CC)c1ccc(C2C(C(=O)OC)=C(C)NC(C)=C2C(=O)OC)cc1	8.4	-0.2	-16.8	-18.3	13.6	-8.0
COc1cc(NC(=O)c2cc3nc(C)cc(C)n3n2)c(OC)cc1Cl	-10.4	1.2	7.1	28.1*	2.1	-3.6
CC[C@@H](C)[C@@H](CO)NC(=O)[C@H]1O[C@@H](n2cnc3c(N)ncnc32)[C@H](O)[C@@H]1O	5.0	0.3	-1.2	1.9	0.7	0.4
CC1(C)CC(=O)C2=C(C1)NC(=O)CC2c1cc2c(cc1Br)OCO2 (configuration not stated)	2.8	2.9	-1.9	24.0*	-0.6	-3.1
O=C(Nc1ccc(Cl)cc1)c1ccc(CN2CCc3ccccc3C2)cc1	3.5	2.7	-2.0	-8.2	11.8	-8.2
CC(=O)CC(C)(C)Nc1nc2ccc([N+](=O)[O-])cc2o1	-10.8	1.2	25.0*	7.4	-9.1	5.2
CC12CCC3C(CCC4CC(O)CCC43C)C1CC(=O)C2 (configuration not stated)	4.6	18.0	-12.7	-7.8	-4.1	7.8
CCOC(=O)c1ccc(Oc2c(C)oc3c(CN4CCN(C)CC4)c(O)ccc3c2=O)cc1	-1.1	0.1	-11.6	-20.5	32.8*	-6.7
CCCc1cc(=O)oc2cc(OCc3cc(OC)c(OC)c(OC)c3)c(Cl)cc12	-5.5	0.9	7.7	5.1	-3.5	0.7
Cc1cc(/C=C2/SC(=S)N(c3cccc(C(F)(F)F)c3)C2=O)c(C)n1-c1cccnc1	21.0	15.7	-15.0	-14.5	39.2*	2.7
O=C(Nc1ccccc1F)c1csc(COCCO)n1	-9.5	0.0	5.2	5.2	-13.9	0.2
CCCCn1nnnc1C(c1ccccc1)N1CCN(c2c(Cl)cncc2Cl)CC1 (configuration not stated)	2.4	2.3	-16.6	-5.6	-14.7	-7.1
CCc1nc2c(OCc3c(C)noc3C)cccn2c1N(C)C(=O)c1ccccc1F	-7.1	-1.4	6.5	9.4	-10.6	0.9
CC(=O)Nc1sc(C)c(C)c1C(=O)OCC(=O)N(CC(C)C)C1CCS(=O)(=O)C1 (configuration not stated)	3.4	2.4	4.4	22.8*	-8.9	2.5
COc1ccc(C2=CC(=O)C[C@H](c3ccc(Cl)cc3)C2)cc1	12.5	0.3	-7.8	0.8	-9.2	-6.3
O=C(N[C@H](CO)Cc1ccccc1)[C@H]1O[C@@H](n2ccc(=O)[nH]c2=O)[C@H](O)[C@@H]1O	-1.8	0.6	-3.8	3.2	-4.2	1.0
O=c1[nH]c(C2CCN(S(=O)(=O)c3ccc(F)cc3)CC2)nc2c1nnn2Cc1ccc2c(c1)OCCO2	0.3	-1.0	-3.3	-12.0	80.7*	-7.3
Cc1cc(C)c(OCC(=O)OCC(=O)NCc2ccco2)c(C)c1	-8.7	1.7	0.8	2.0	-21.1	-2.8
Cc1ccc(NC(=O)c2cc(-c3cc(Cl)ccc3C)n[nH]2)cc1NS(C)(=O)=O	10.2	9.6	-5.0	-3.2	4.8	-0.8
COC(=O)c1sccc1NC(=O)Nc1ccc(Cl)c(Cl)c1	17.4	3.9	-12.1	-18.8	27.6*	-0.7
SMILES	CHRM5 antagonist	CHRM4 agonist	M5 PAM	CHRM4 PAM	CHRM4 antagonist	CHRM5 agonist
Cc1nn(-c2cc(C(F)(F)F)ccc2Cl)c2nc(C(Cl)(Cl)Cl)[nH]c(=O)c12	3.8	1.1	19.4*	-7.7	5.6	13.5
Cc1c2c(nc3c(C(=O)NC4CC4)cnn13)CCCC2	-3.5	-2.2	5.7	2.8	-0.6	-7.2
O=C(CC[C@H]1O[C@@H](n2cnc3c(NC(=O)c4ccccc4)ncnc32)[C@H](O)[C@@H]1O)NCC1CCCO1 (some centres not stated)	-3.6	1.9	1.5	19.7*	-22.1	2.6
CCCNC(=O)C1(C)CCN(Cc2ccc(OC)c3ccccc23)C1 (configuration not stated)	3.3	0.7	-5.2	-3.5	-6.7	-0.8
Cc1ccc(-c2ccc(CN3C(C(C)C)C(=O)N(Cc4cn(CCC5OCCO5)nn4)CCS3(=O)=O)cc2)c(C)c1 (configuration not stated)	-3.9	8.8	-2.4	-8.5	-1.3	-2.5
O=S1(=O)CC(N2CCN(c3ccccn3)CC2)CN1C1CCCCC1 (configuration not stated)	5.8	2.9	-7.8	-3.6	-11.4	1.4
O=C(Nc1ccc(F)c(Cl)c1)C1CCCN(C2=NS(=O)(=O)c3ccccc32)C1 (configuration not stated)	-9.9	1.6	13.2	24.0*	-10.2	0.4
CCOCCCNC(=O)Cn1ncc2c(=O)oc3ccccc3c21	5.4	4.4	-3.5	1.8	39.1*	1.4
COC(=O)C1=CN(Cc2cccs2)C=C(C(=O)OC)C1c1ccc(OC)cc1OC	26.9*	-1.3	-14.6	0.7	-3.5	-3.8
Cc1cc(O)ccc1-c1cccc2nccn12	1.4	2.0	-1.6	-3.4	-6.4	2.5
CC(C)(C)c1ccc(S(=O)(=O)N2CCC(O)(c3ccc(Cl)cc3)CC2)cc1	30.3*	12.5	-32.0	-52.7	19.3	-16.5
O=C(CN1CCN(c2ccccn2)CC1)N1c2ccccc2Sc2ccc(C(F)(F)F)cc21	3.7	-1.9	-15.7	-2.2	11.5	-2.9
Cc1noc(C)c1C(=O)N1CCC1(C)C(=O)NS(=O)(=O)c1ccc(F)cc1F (configuration not stated)	4.2	1.6	-2.8	0.9	3.3	1.3
CC(=O)C(=Cc1ccc(Cl)cc1)C(=O)c1ccccc1	1.8	2.0	21.6*	-12.9	24.1	-6.8
COc1ccc(Cl)cc1Cn1c(C)c(C(=O)NCc2cccc([N+](=O)[O-])c2)sc1=O	1.5	7.2	-11.0	-15.0	25.7	-3.6
